{
  "source": "paper PMC3808079",
  "about": "(Oncogene, 2012)",
  "key": {"LN229 cells [1]": {"test_system": "LN229 cells", "assay": "Cell viability assay", "type": "cell-based, human"}, "LN229 cells [2]": {"test_system": "LN229 cells", "assay": "Colony formation assay", "type": "cell-based, human", "conditions": "Figure 6e; for Colony numbers: drug alone, soft agar, 2 weeks", "summary_of_the_method": "(§1)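 Soft-agar assay: 50 000 cells per well in 0.4% agar with 10% FBS in DMEM, plated over a 0.6% agar base, with test peptide, drug or vehicle. Combinations used various doses of the test peptide with TMZ or BCNU. Cells grew 2 weeks at 37 °C. Colonies were stained with MTT, counted and normalized to vehicle (%). Mean±s.d.; Student's t-test.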"}, "LN-Z308 cells [3]": {"test_system": "LN-Z308 cells", "assay": "Colony formation assay", "type": "cell-based, human", "conditions": "for Colony numbers: drug alone, soft agar, 2 weeks", "summary_of_the_method": "as §1"}, "LN-Z308 cells [4]": {"test_system": "LN-Z308 cells", "assay": "Cell viability assay", "type": "cell-based, human", "summary_of_the_method": "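Cells (5 × 10^3/well) grown in DMEM/10% FBS were seeded in 96-well plates. Next day, medium was replaced with fresh medium containing test peptides (50 μM) or vehicle, for 16 h at 37 °C. For combinations, cells got various concentrations of the test peptide with TMZ (25 μM) or BCNU (50 μM). Viability was read by MTT. Mean±s.d., 3–4 independent experiments; Student's t-test.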"}, "LN229 cells [5]": {"test_system": "LN229 cells", "assay": "Transwell", "type": "cell-based, human", "conditions": "synthetic peptide 50 μM, 16 h, Figure 6c", "summary_of_the_method": "(§2)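 Cells (1 × 10^5/well) were seeded in six-well plates and treated with test peptides (50 μM) for 16 h. Invasion through Matrigel was measured in a transwell system (8 μm pore polycarbonate membrane). Mean±s.d. of 3–4 independent experiments; Student's t-test.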"}, "PIKE-A/Akt interaction [6]": {"target": "T1, PIKE-A/Akt interaction (Homo sapiens, UniProt P31749+Q99490)", "T1 sequence (Q99490 1-836 isoform Q99490-2)": "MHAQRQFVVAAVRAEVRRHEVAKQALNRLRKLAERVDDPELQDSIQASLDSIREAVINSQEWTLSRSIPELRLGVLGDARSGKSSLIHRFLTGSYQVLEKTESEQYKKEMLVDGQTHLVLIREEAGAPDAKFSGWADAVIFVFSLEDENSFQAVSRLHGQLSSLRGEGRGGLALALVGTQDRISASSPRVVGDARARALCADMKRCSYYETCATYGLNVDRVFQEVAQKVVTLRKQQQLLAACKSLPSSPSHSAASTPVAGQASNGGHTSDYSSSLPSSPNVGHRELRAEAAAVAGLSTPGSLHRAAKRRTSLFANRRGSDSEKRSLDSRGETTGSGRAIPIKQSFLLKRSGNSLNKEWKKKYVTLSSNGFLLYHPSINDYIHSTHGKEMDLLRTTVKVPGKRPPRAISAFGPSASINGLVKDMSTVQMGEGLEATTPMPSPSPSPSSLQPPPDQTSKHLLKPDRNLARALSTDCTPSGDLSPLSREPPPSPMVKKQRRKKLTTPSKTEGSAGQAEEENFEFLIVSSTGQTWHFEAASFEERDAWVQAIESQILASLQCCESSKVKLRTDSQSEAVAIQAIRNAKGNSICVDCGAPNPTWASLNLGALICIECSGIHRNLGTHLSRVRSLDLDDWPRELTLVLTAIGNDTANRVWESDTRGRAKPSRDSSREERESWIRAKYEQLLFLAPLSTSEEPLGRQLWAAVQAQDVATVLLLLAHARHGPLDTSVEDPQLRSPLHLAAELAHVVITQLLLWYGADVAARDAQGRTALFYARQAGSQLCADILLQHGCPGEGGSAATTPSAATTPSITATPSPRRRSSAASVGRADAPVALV", "T1 sequence (P31749 whole entry)": "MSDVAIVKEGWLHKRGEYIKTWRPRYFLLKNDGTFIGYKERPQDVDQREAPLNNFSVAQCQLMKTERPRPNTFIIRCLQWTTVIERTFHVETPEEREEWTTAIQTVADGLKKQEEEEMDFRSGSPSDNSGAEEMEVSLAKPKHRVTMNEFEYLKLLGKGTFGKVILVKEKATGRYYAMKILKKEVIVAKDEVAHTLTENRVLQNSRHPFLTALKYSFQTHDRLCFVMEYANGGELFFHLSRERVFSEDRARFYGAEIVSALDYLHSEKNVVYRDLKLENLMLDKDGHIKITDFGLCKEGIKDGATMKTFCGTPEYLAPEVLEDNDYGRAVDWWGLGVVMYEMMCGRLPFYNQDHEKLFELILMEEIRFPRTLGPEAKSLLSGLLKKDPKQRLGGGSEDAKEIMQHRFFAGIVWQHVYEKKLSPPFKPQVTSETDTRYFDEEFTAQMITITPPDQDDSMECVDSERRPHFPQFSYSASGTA", "assay": "In vitro binding assay, GST-PIKE-A", "conditions": "short synthetic peptides; Figure 5b", "summary_of_the_method": "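Purified recombinant GST-PIKE-A (a.a. 1–356) was bound to glutathione beads and incubated, with test peptides, with lysates of HEK293 cells transfected with HA-Akt, 3 h at 4 °C. Bead-bound proteins were run on 10% SDS-PAGE and immunoblotted with anti-HA. GST proteins were verified by Coomassie staining.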"}, "PIKE-A/Akt interaction [7]": {"target": "T1, PIKE-A/Akt interaction", "assay": "ELISA-based protein interaction assay", "type": "binding", "conditions": "peptide 10 μM; Figure 5c"}, "LN-Z308 cells [8]": {"test_system": "LN-Z308 cells", "assay": "Transwell", "type": "cell-based, human", "conditions": "synthetic peptide 50 μM, 16 h, Figure 6c", "summary_of_the_method": "as §2"}, "[9]": {"test_system": "Akt signaling in LN-Z308 cells", "assay": "Immunoblotting of Akt phosphorylation and downstream signaling", "type": "cell-based, human", "conditions": "peptide-treated cell lysates, dose-dependent, immunoblot, Figure 7b"}, "PIKE-A/Akt interaction [10]": {"target": "T1, PIKE-A/Akt interaction", "type": "binding", "summary_of_the_method": "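HEK293 cells were co-transfected with GST-PIKE-A and HA-Akt. After 40 h, lysates were collected and GST-PIKE-A was pulled down on glutathione beads in the presence of test peptides. Bound HA-Akt was detected by anti-HA immunoblot. GST-PIKE-A was verified with anti-GST-HRP.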"}, "[11]": {"test_system": "PIKE-A/Akt interaction in HEK293 cells", "assay": "GST pull-down from co-transfected HEK293 cells treated with synthetic peptides", "type": "cell-based", "conditions": "sp2 50 μM, Figure 5f", "summary_of_the_method": "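HEK293 cells were co-transfected with GST-PIKE-A and HA-Akt, then treated with 50 μM test peptide in culture medium for various times up to 24 h. GST-PIKE-A was pulled down on glutathione beads, and associated HA-Akt was detected by anti-HA immunoblot.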"}, "LN-Z308 cells [12]": {"test_system": "LN-Z308 cells", "assay": "Cell migration, wound-healing assay", "type": "cell-based, human", "conditions": "synthetic peptide 50 μM, 10 h, Figure 6b", "summary_of_the_method": "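LN-Z308 monolayers were grown to confluence in six-well plates and scratched with a pipette tip, then washed to remove nonadherent cells. Medium containing test peptides (50 μM) or DMSO was added at 0 h, and cells were incubated 10 h. Wound area was imaged by light microscopy. % wound healed = 100-[(final area/initial area) × 100%]. Mean±s.d. of three or four independent experiments; Student's t-test.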"}, "[13]": {"conditions": "synthetic peptide 50 μM, 16 h, Figure 6a"}, "[14]": {"conditions": "sp2 various concentrations + TMZ 25 μM, 16 h, Figure 6d"}, "[15]": {"conditions": "various concentrations of sp2, 16 h, Figure 6d"}},
  "note": "Ends that are not written are not given here.",
  "data": [
    {"compound": "O=NN(CCCl)C(=O)NCCCl", "note": "[BCNU, Carmustine, reference compound]", "values": [
      {"measurement": "Cell viability (MTT)", "setting": "LN229 cells [1]; BCNU 50 μM, 24 h, after 40 h plasmid transfection, Figure 4c", "value": "reduced cell viability regardless of peptide transfection"},
      {"measurement": "Colony numbers", "setting": "LN229 cells [2]", "value": "decreased the colony numbers"},
      {"measurement": "Colony numbers", "setting": "LN-Z308 cells [3]; Figure 6e", "value": "decreased the colony numbers"}
    ]},
    {"compound": "Cn1nnc2c(C(N)=O)ncn2c1=O", "note": "[TMZ, temozolomide, reference compound]", "values": [
      {"measurement": "Cell viability (MTT)", "setting": "LN229 cells [1]; TMZ 25 μM, 16 h, Figure 6d", "value": "potently decreased"},
      {"measurement": "Cell viability (MTT)", "setting": "LN229 cells [1]; TMZ 25 μM, 24 h, compared with vehicle, Figure 4c", "value": "modest effect in repressing LN229 cell viability"},
      {"measurement": "Colony numbers", "setting": "LN229 cells [2]", "value": "decreased the colony numbers"},
      {"measurement": "Cell viability (MTT)", "setting": "LN-Z308 cells [4]; TMZ 25 μM, 16 h, Figure 6d", "value": "potently decreased"},
      {"measurement": "Colony numbers", "setting": "LN-Z308 cells [3]; Figure 6e", "value": "decreased the colony numbers"}
    ]},
    {"compound": "DARSG [sp4]", "values": [
      {"measurement": "Invasive activity", "setting": "LN229 cells [5]", "value": "did not significantly affect"},
      {"measurement": "Interaction between a fragment of PIKE-A (1–356 a.a.) and Akt", "setting": "PIKE-A/Akt interaction [6]", "value": "decreased the interaction"},
      {"measurement": "Disruption of the interaction between PIKE-A and Akt (ELISA, RLU)", "setting": "PIKE-A/Akt interaction [7]", "value": "failed to block the PIKE-A/Akt interaction"},
      {"measurement": "Cell viability (MTT)", "setting": "LN-Z308 cells [4]; [13]", "value": "no effect"},
      {"measurement": "Invasive activity", "setting": "LN-Z308 cells [8]", "value": "did not significantly affect"},
      {"measurement": "Akt T308 and S473 phosphorylation", "setting": "[9]", "value": "no effect on Akt phosphorylation"}
    ]},
    {"compound": "DARSGKSSLIHRFLTGSYQ [PP2]", "values": [
      {"measurement": "Disruption of the interaction between PIKE-A and Akt (ELISA, RLU)", "setting": "PIKE-A/Akt interaction [7]", "value": "failed to block the PIKE-A/Akt interaction"},
      {"measurement": "Inhibition of the PIKE-A/Akt interaction, GST pull-down", "setting": "PIKE-A/Akt interaction [10]; peptide up to 10 μM, Figure 2f", "value": "did not demonstrate an inhibitory effect"}
    ]},
    {"compound": "LKKDPK [sp9]", "values": [
      {"measurement": "Interaction between a fragment of PIKE-A (1–356 a.a.) and Akt", "setting": "PIKE-A/Akt interaction [6]", "value": "decreased the interaction"}
    ]},
    {"compound": "PELRLGVL [sp2]", "values": [
      {"measurement": "Inhibition of PIKE-A binding to Akt at 24 h", "setting": "[11]; 24 h in cell culture medium", "value": "lost its suppressive activity"},
      {"measurement": "Time at which inhibition of PIKE-A binding to Akt was seen", "setting": "[11]; time course", "value": 4, "unit": "h"},
      {"measurement": "Time of peak inhibition of PIKE-A binding to Akt", "setting": "[11]; time course", "value": 16, "unit": "h"},
      {"measurement": "Invasive activity", "setting": "LN229 cells [5]", "value": "strongly inhibited the invasive activity"},
      {"measurement": "Cell migration", "setting": "LN-Z308 cells [12]", "value": "strongly inhibits"},
      {"measurement": "Interaction between a fragment of PIKE-A (1–356 a.a.) and Akt", "setting": "PIKE-A/Akt interaction [6]", "value": "decreased the interaction"},
      {"measurement": "Cell viability (MTT), co-treatment of sp2 with TMZ", "setting": "LN229 cells [1]; [14]", "value": "inhibitory trend was similar"},
      {"measurement": "Cell viability (MTT)", "setting": "LN229 cells [1]; [13]", "value": "not in LN229 cells"},
      {"measurement": "Cell viability (MTT), sp2 alone", "setting": "LN229 cells [1]; [15]", "value": "not as evident as in LN-Z308 cells"},
      {"measurement": "Colony formation inhibitory effect of TMZ and BCNU on co-treatment with sp2", "setting": "LN229 cells [2]; sp2 + TMZ or BCNU", "value": "additive trend also applied"},
      {"measurement": "Cell viability (MTT), co-treatment of sp2 with TMZ", "setting": "LN-Z308 cells [4]; [14]", "value": "additive effect"},
      {"measurement": "Cell viability (MTT)", "setting": "LN-Z308 cells [4]; [13]", "value": "selectively decreased LN-Z308 cell viability"},
      {"measurement": "Cell viability (MTT), sp2 alone", "setting": "LN-Z308 cells [4]; [15]", "value": "suppressive activity of sp2 on LN-Z308 cell viability, which occurred in a dose-dependent manner"},
      {"measurement": "Invasive activity", "setting": "LN-Z308 cells [8]", "value": "strongly inhibited the invasive activity"},
      {"measurement": "Inhibitory effect on the PIKE-A/Akt interaction, GST pull-down", "setting": "PIKE-A/Akt interaction [10]; GST pull-down as in Figure 2, Figure 5e", "value": "inhibited the binding"},
      {"measurement": "Akt T308 and S473 phosphorylation", "setting": "[9]", "value": "diminished"},
      {"measurement": "Colony formation inhibitory effect of TMZ and BCNU on co-treatment with sp2", "setting": "LN-Z308 cells [3]; 50 μM sp2 + TMZ or BCNU, Figure 6e", "value": "substantially increased"},
      {"measurement": "Colony formation, sp2", "setting": "LN-Z308 cells [3]; summary statement of Figure 6", "value": "strongly inhibits"}
    ]},
    {"compound": "TGSYQ [sp6]", "values": [
      {"measurement": "Invasive activity", "setting": "LN229 cells [5]", "value": "did not significantly affect"},
      {"measurement": "Interaction between a fragment of PIKE-A (1–356 a.a.) and Akt", "setting": "PIKE-A/Akt interaction [6]", "value": "decreased the interaction"},
      {"measurement": "Disruption of the interaction between PIKE-A and Akt (ELISA, RLU)", "setting": "PIKE-A/Akt interaction [7]", "value": "failed to block the PIKE-A/Akt interaction"},
      {"measurement": "Cell viability (MTT)", "setting": "LN229 cells [1]; [13]", "value": "not in LN229 cells"},
      {"measurement": "Cell viability (MTT)", "setting": "LN-Z308 cells [4]; [13]", "value": "selectively decreased LN-Z308 cell viability"},
      {"measurement": "Invasive activity", "setting": "LN-Z308 cells [8]", "value": "did not significantly affect"}
    ]}
  ]
}
